Results as given in ChEMBL document CHEMBL2157903, “2-Arylbenzofuran-based molecules as multipotent Alzheimer's disease modifying agents” (Eur J Med Chem, 2012).
Calls of active or inactive are those of the source. No cut-off for these calls is given here.

Key:
[1] = biological target: T1, Cannabinoid receptor 1 (Homo sapiens, UniProt P21554); assay: Displacement of [3H]CP-55940 from human recombinant CB1 receptor expressed in HEK293 cells after 90 mins; format: cell-based
Procedure, shortened: (§1)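 Membranes from HEK-293 cells stably expressing human recombinant CB1 (Bmax 2.5 pmol/mg) or CB2 (Bmax 4.7 pmol/mg). Incubated with [3H]-CP-55,940 (CB1 0.14 nM, Kd 0.18 nM; CB2 0.084 nM, Kd 0.31 nM) and increasing compound concentrations for 90 min at 30 °C. Non-specific binding defined with 10 […] 55212-2. IC50 by non-linear regression, converted to Ki by Cheng-Prusoff. Means of at least n = 3.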

[2] = biological target: Cholinesterase (Homo sapiens, UniProt P06276); assay: Inhibition of human serum BuChE using butyrylthiocholine iodide as substrate preincubated for 20 mins prior to substrate addition by Ellman's method
Cholinesterase, sequence (P06276 whole entry): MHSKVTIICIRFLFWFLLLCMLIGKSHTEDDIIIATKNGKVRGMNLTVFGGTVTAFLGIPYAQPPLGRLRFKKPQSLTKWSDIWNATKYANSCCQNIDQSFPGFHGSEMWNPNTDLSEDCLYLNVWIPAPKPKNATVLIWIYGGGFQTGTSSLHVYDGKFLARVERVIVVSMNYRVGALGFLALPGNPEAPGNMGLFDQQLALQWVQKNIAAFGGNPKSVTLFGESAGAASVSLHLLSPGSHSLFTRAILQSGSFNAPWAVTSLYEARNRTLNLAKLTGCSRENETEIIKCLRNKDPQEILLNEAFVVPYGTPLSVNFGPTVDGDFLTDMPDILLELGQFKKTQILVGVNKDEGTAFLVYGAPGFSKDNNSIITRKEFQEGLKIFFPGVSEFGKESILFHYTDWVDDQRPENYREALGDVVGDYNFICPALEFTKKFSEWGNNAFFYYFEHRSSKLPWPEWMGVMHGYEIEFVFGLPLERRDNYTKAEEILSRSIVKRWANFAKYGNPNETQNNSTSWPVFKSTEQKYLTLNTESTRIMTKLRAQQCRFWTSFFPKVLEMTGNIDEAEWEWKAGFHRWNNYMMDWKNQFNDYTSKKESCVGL
Procedure, shortened: (§2)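 Ellman method with acetylthiocholine iodide (AChE) or butyrylthiocholine iodide (BuChE) as substrate. Enzyme and inhibitor preincubated 20 min at 37 °C before substrate addition. Blanks without enzyme corrected for non-enzymatic hydrolysis. Five inhibitor concentrations giving 20-80% inhibition. IC50 from linear regression of % inhibition vs log final concentration. Mean of two or three independent measurements, each in triplicate.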

[3] = biological target: Acetylcholinesterase (Homo sapiens, UniProt P22303); assay: Inhibition of human recombinant AChE using acetylthiocholine iodide as substrate preincubated for 20 mins prior to substrate addition by Ellman's method; procedure, shortened: as §2
Acetylcholinesterase, sequence (P22303 whole entry): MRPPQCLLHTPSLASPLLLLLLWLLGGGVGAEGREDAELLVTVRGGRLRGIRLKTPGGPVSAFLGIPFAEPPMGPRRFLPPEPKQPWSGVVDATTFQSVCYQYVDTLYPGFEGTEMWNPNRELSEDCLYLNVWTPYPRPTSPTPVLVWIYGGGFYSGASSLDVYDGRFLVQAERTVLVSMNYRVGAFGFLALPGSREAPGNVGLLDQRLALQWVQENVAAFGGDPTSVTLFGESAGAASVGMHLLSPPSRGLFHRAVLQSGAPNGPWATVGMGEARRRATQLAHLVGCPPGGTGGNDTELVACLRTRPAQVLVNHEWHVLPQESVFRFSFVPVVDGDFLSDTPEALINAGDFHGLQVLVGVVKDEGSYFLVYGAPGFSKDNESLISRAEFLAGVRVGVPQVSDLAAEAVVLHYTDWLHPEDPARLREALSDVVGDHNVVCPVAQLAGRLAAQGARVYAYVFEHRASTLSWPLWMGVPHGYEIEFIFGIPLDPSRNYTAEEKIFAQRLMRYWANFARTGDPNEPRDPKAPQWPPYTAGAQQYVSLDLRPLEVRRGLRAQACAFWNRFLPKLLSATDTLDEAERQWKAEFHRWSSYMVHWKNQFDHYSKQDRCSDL

[4] = biological target: T2, Cannabinoid receptor 2 (Homo sapiens, UniProt P34972); assay: Displacement of [3H]CP-55940 from human recombinant CB2 receptor expressed in HEK293 cells after 90 mins; format: cell-based; procedure, shortened: as §1
T2 sequence (P34972 whole entry): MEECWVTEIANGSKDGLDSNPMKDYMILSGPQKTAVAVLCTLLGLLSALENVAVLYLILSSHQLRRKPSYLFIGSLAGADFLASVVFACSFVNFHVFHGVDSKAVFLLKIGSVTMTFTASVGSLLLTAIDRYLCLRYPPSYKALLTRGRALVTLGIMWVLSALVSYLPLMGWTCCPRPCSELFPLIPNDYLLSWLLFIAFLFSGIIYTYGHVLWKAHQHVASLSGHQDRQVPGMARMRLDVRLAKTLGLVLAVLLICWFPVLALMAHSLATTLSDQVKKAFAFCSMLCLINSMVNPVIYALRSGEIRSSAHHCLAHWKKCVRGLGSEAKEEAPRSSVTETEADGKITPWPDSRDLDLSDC

[5] = Inhibition of amyloid beta (25 to 35) fibril formation at 10 uM incubated up to 6 hrs by UV-Vis spectrophotometric analysis
Procedure, shortened: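 Aβ25-35 at 100 μM final, in 10 mM phosphate buffer pH 7.2, sonicated 1 min on addition. Compound added in MeOH at 10 μM final, with curcumin reference alongside. Polymerization followed by UV-vis at 190-380 nm over 0-6 h. Spectra of compound alone were subtracted. At least three independent runs.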

[6] = biological target: T2, Cannabinoid receptor 2; assay: Displacement of [3H]CP-55940 from human recombinant CB2 receptor expressed in HEK293 cells at 10 uM after 90 mins; format: cell-based
[7] = biological target: T1, Cannabinoid receptor 1; assay: Displacement of [3H]CP-55940 from human recombinant CB1 receptor expressed in HEK293 cells at 10 uM after 90 mins; format: cell-based
Procedure, shortened: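 Membranes from HEK-293 cells stably expressing human recombinant CB1 or CB2 were incubated with [³H]-CP-55,940 (0.14 nM for CB1; 0.084 nM for CB2) plus test compound for 90 min at 30 °C. Non-specific binding was defined with WIN 55212-2. Percent displacement of bound radioligand at the maximum tested concentration is reported. At least n = 3 experiments.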

[8] = Inhibition of amyloid beta (25 to 35) fibril formation incubated up to 6 hrs by UV-Vis spectrophotometric analysis
Procedure, shortened: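 Aβ25-35, sonicated 1 min, was mixed in 10 mM phosphate buffer (pH 7.2) with compound added in MeOH, on ice. Polymerization was followed by UV-visible spectroscopy at 190–380 nm over 0–6 h. Compound-alone spectra were subtracted, and peptide-alone and curcumin controls were run in parallel. IC50 (0.1–50 range) came from a sigmoidal least-squares fit. At least three independent runs.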

[9] = biological target: Amyloid-beta precursor protein (Homo sapiens) (UniProt P05067); assay: Inhibition of amyloid beta (25 to 35) binding to plasma membrane surface of human Sh-SY5Y cells at 30 uM after 30 mins by congo red-based spectrophotometry; format: cell-based
Amyloid-beta precursor protein (Homo sapiens), sequence (P05067 whole entry): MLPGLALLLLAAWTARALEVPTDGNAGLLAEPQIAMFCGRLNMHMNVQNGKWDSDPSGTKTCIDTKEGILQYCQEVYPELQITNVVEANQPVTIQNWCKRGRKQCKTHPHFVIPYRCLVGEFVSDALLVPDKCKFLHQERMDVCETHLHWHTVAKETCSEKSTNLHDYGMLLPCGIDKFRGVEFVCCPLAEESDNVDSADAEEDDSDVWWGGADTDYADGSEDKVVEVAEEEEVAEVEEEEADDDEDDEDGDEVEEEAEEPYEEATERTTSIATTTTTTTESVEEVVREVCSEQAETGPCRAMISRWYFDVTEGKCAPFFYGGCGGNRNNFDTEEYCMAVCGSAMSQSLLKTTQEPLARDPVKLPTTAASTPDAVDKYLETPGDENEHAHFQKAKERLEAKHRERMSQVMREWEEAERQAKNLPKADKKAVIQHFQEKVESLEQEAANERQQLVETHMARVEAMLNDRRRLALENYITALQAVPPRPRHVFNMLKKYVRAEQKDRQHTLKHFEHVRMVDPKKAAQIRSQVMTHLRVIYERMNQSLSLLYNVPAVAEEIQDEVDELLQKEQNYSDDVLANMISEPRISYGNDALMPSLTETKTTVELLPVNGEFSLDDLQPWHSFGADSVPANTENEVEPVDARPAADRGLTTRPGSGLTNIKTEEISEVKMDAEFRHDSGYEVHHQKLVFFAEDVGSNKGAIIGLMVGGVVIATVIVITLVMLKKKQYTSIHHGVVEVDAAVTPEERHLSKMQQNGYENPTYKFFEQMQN
Procedure, shortened: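 SH-SY5Y cells were seeded at 5 × 10³/well for 24 h, then given fresh medium with Aβ25-35 and compound for 10, 20 and 30 min. After two PBS washes, bound peptide was stained with Congo red in PBS for 20 min. Absorbance was read at 540 nm and expressed as % of untreated cells.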

[10] = system: SH-SY5Y; assay: Neuroprotective activity in human SH-SY5Y cells assessed as inhibition of amyloid beta (25 to 35)-induced cytotoxicity at 30 uM after 3 hrs by MTT assay; format: functional
Procedure, shortened: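 SH-SY5Y cells in DMEM with 10% FBS were seeded at 3 × 10⁴/well for 24 h. They were exposed for 3 h at 37 °C to HFIP-pretreated unaggregated Aβ25-35 with or without compound (1–30 range). Viability was read by MTT (5 mg/mL, 2 h; isopropanol; 570/690 nm) as % of untreated control. Percentage protection is given at the highest concentration. Mean ± SD of at least two experiments.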

[11] = system: SH-SY5Y; assay: Neuroprotective effect in human SH-SY5Y cells assessed as inhibition of amyloid beta (25 to 35)-induced ROS production at 30 uM after 3 hrs by DHE-based fluorimetric analysis; format: functional, cell-based
Procedure, shortened: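 SH-SY5Y cells were seeded at 1 × 10⁴/well on culture slides for 24 h and treated with Aβ25-35 with or without compound for 3 h. ROS was measured with DHE loaded for 15 min in the dark, then 1 h in serum-free DMEM at 37 °C. Fluorescence microscopy covered four random fields of 50–100 cells each, scored as densitometry per cell versus untreated cells. Mean ± SD of three experiments.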

T1 sequence (P21554 whole entry): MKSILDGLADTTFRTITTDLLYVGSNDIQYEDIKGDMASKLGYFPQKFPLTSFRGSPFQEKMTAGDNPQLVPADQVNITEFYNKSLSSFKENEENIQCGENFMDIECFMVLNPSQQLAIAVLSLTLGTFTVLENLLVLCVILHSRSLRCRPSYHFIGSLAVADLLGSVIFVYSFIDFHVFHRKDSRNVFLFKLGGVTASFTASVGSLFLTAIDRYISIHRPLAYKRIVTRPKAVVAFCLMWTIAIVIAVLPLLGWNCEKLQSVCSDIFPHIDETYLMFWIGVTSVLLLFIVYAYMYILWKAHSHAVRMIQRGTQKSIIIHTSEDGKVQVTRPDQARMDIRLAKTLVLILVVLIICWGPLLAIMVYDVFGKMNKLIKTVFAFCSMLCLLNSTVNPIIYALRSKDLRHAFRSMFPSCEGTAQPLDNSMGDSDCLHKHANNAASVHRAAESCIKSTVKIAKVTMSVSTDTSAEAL

| Structure (SMILES) | Activity [1] | IC50 [2] [µM] | IC50 [3] | Activity [4] | inhibition [5] | EC50 [1] [µM] | Ki [1] [nM] | Activity [6] [%] | Activity [7] [%] | IC50 ([3]; read-out: IC50) [µM] | EC50 [4] [µM] | Ki [4] [nM] | IC50 [8] [µM] | inhibition [9] | inhibition at 30 µM [10] [%] | inhibition [11] |
| --- | --- | --- | --- | --- | --- | --- | --- | --- | --- | --- | --- | --- | --- | --- | --- | --- |
| COc1cccc(C(=O)c2c(-c3cccc(OCCCCCCCN(C)Cc4ccccc4)c3)oc3ccccc23)c1 | inactive | 1.37 | Not Active | inactive | – | – | – | – | – | – | – | – | – | – | – | – |
| CN(CCCCCCCCOc1ccc(-c2cc3ccccc3o2)cc1)Cc1ccccc1 | – | 7.47 | Not Active | – | Active | – | – | – | – | – | – | – | – | – | – | – |
| CCN(CC)Cc1cccc(C(=O)c2c(-c3ccc(OCCCCCCCN(C)Cc4ccccc4)cc3)oc3ccccc23)c1 | – | 3.18 | – | – | Active | > 10 | > 10000 | 47.3 | 29.8 | 53 | > 10 | > 10000 | – | – | – | – |
| Cc1ccc(C(=O)c2c(-c3cccc(OCCCCCCCN(C)Cc4ccccc4)c3)oc3ccccc23)cc1 | inactive | 43.9 | Not Active | inactive | – | – | – | – | – | – | – | – | – | – | – | – |
| CN(CCCCCCCOc1ccc(-c2oc3ccccc3c2C(=O)c2cccc3ccccc23)cc1)Cc1ccccc1 | – | 60.1 | – | – | 48% | > 10 | > 10000 | 8.9 | 13.8 | 101 | > 10 | > 10000 | – | – | – | – |
| CN(CCCCCCCCCOc1ccc(-c2cc3ccccc3o2)cc1)Cc1ccccc1 | – | 55.6 | Not Active | – | – | – | – | – | – | – | – | – | 5.5 | – | – | – |
| CN(CCCCCCCOc1ccc(-c2oc3ccccc3c2C(=O)c2ccc(OCCN3CCOCC3)cc2)cc1)Cc1ccccc1 | – | 21 | – | – | Active | 1.37 | 550 | 70.6 | 83.1 | 39 | 2.27 | 580 | – | – | – | – |
| COc1cc(/C=C/C(=O)CC(=O)/C=C/c2ccc(O)c(OC)c2)ccc1O [CURCUMIN] | – | – | – | – | – | – | – | – | – | – | – | – | 10 | – | – | – |
| CCN(CC)CCOc1ccc(C(=O)c2c(-c3ccc(OCCCCCCCN(C)Cc4ccccc4)cc3)oc3ccccc23)cc1 | – | 23 | – | – | Active | > 10 | > 10000 | 92 | 35.2 | 78 | 4.65 | 1180 | – | – | – | – |
| COc1ccccc1C(=O)c1c(-c2cccc(OCCCCCCCN(C)Cc3ccccc3)c2)oc2ccccc12 | inactive | 1.97 | Not Active | inactive | – | – | – | – | – | – | – | – | – | – | – | – |
| CCN(CC)Cc1ccc(C(=O)c2c(-c3ccc(OCCCCCCCN(C)Cc4ccccc4)cc3)oc3ccccc23)cc1 | – | 9.42 | – | – | Active | > 10 | > 10000 | 65.2 | 47.7 | 100 | 4.4 | 1120 | – | – | – | – |
| CN(CCCCCCCOc1ccc(-c2oc3ccccc3c2C(=O)c2ccccc2)cc1)Cc1ccccc1 | – | – | – | – | 47% | 0.79 | 320 | 47.3 | 8.72 | – | > 10 | > 10000 | 12.5 | Active | 58.2 | Active |
| COc1cc(OC)cc(C(=O)c2c(-c3cccc(OCCCCCCCN(C)Cc4ccccc4)c3)oc3ccccc23)c1 | inactive | 0.048 | Not Active | inactive | – | – | – | – | – | – | – | – | – | – | – | – |
| CN(CCCCCCCOc1ccc(-c2cc3ccccc3o2)cc1)Cc1ccccc1 | – | – | – | – | – | 6.95 | 2800 | 21.8 | 57.8 | – | > 10 | > 10000 | – | – | – | – |
| CN(CCCCCOc1ccc(-c2cc3ccccc3o2)cc1)Cc1ccccc1 | – | 6.6 | – | – | Active | – | – | – | – | 215 | – | – | – | – | – | – |
| CN(CCCOc1ccc(-c2cc3ccccc3o2)cc1)Cc1ccccc1 | – | 136 | Not Active | – | Active | – | – | – | – | – | – | – | – | – | – | – |
| CN(CCCCCCCOc1ccc(-c2oc3ccccc3c2C(=O)c2ccc3ccccc3c2)cc1)Cc1ccccc1 | – | 89.1 | Not Active | – | – | > 10 | > 10000 | 6.87 | 35.1 | – | > 10 | > 10000 | – | – | – | – |
| COc1ccc(C(=O)c2c(-c3cccc(OCCCCCCCN(C)Cc4ccccc4)c3)oc3ccccc23)cc1OC | inactive | 2.51 | Not Active | inactive | – | – | – | – | – | – | – | – | – | – | – | – |
| COc1cccc(C(=O)c2c(-c3cccc(OCCCCCCCN(C)Cc4ccccc4)c3)oc3ccccc23)c1OC | inactive | 3.01 | Not Active | inactive | – | – | – | – | – | – | – | – | – | – | – | – |
| CCN(CC)CCOc1cccc(C(=O)c2c(-c3ccc(OCCCCCCCN(C)Cc4ccccc4)cc3)oc3ccccc23)c1 | – | 1.81 | – | – | Active | 6.38 | 2570 | 77.9 | 76.5 | 37.1 | 2.71 | 690 | – | – | – | – |
